Calls of active or inactive are those of the source. The rule behind the calls is not given here.

The subject of data set [1] is Candida albicans. Put plainly: Antifungal activity against Candida albicans by checkerboard method in presence of R6G. In kind it is functional. Summed up:
(§1)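 Checkerboard (CLSI method) on S. cerevisiae AD1-8u cells overexpressing GFP-tagged C. albicans Cdr1p (AD-CDR1). […] FIC = MIC in combination/MIC alone.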

The target in data set [2] is T1, Multidrug resistance protein CDR1 (Candida albicans, UniProt P43071). Put plainly: Inhibition of GFP-tagged Candida albicans CDR1 expressed in Saccharomyces cerevisiae assessed as inhibition of R6G efflux. In short, it runs like this: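 S. cerevisiae AD-CDR1 cells were grown 5 h, then de-energized 45 min in 5 mM deoxyglucose/5 mM dinitrophenol in glucose-free PBS. Compound (10–100 μM) was added 5 min before 10 μM R6G, and cells were loaded 40 min at 30°C. After washing, efflux was started with 2% glucose. Supernatant A527 was read at 40 min, with glucose-free controls. Means of three independent experiments.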

For data set [3], the system named is Saccharomyces cerevisiae. The data set can be described thus: Toxicity against CDR2-expressing Saccharomyces cerevisiae AD after 48 hrs by MTT assay.
Data set [4] deals with Saccharomyces cerevisiae. Put plainly: Toxicity against Saccharomyces cerevisiae AD1-8u after 48 hrs by MTT assay.
Data set [5] relates to Candida albicans. The data set can be described thus: Effect on CDR1 expression in Candida albicans at 100 uM by Western blot analysis. In kind it is functional, organism-based.
Data set [6] deals with Saccharomyces cerevisiae. Put plainly: Toxicity against Candida albicans MDR1-expressing Saccharomyces cerevisiae AD1-8u after 48 hrs by MTT assay.
Data set [7] has as its target Multidrug resistance protein CDR1 (Candida albicans) (UniProt P43071). The note with it: 100 uM.
In data set [8] the test system is Saccharomyces cerevisiae. Put plainly: Toxicity against PDR5-expressing Saccharomyces cerevisiae AD after 48 hrs by MTT assay.
Data set [9] concerns the target T1, Multidrug resistance protein CDR1. The data set can be described thus: Displacement of [125I]IAAP from GFP-tagged Candida albicans CDR1 expressed in Saccharomyces cerevisiae. Summed up: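 Crude membranes (50 μg) from S. cerevisiae AD-CDR1 cells were preincubated with compound for 10 min at 37°C in 50 mM Tris-HCl pH 7.5. They were then given 3–6 nM [125I]IAAP for 5 min under subdued light and UV-crosslinked at 365 nm for 10 min at room temperature. Cdr1p was immunoprecipitated with anti-GFP, run on 7% Tris-acetate gel, and the band quantified by phosphorimager.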

The subject of data set [10] is Saccharomyces cerevisiae. Put plainly: Toxicity against CDR1-expressing Saccharomyces cerevisiae AD after 48 hrs by MTT assay.
Data set [11] concerns the target Multidrug resistance protein CDR1 (Candida albicans) (UniProt P43071). The note with it: 100 uM. The source holds these as a separate data set.
The test system of data set [12] is COc1cc(/C=C/C(=O)CC(=O)/C=C/c2ccc(O)c(OC)c2)ccc1O. Particulars: Candida albicans.
The test system of data set [13] is Candida albicans. The data set can be described thus: Antifungal activity against Candida albicans by checkerboard method in presence of miconazole. In kind it is functional. Summed up:
as §1

The subject of data set [14] is Candida albicans. Put plainly: Antifungal activity against Candida albicans by checkerboard method in presence of ketoconazole. In kind it is functional. In short, it runs like this:
as §1

The test system of data set [15] is Candida albicans. The data set can be described thus: Antifungal activity against Candida albicans by checkerboard method in presence of itraconazole. In kind it is functional. In short, it runs like this: as §1

As for `CC/N=c1\cc2oc3cc(NCC)c(C)cc3c(-c3ccccc3C(=O)OCC)c-2cc1C.Cl` [RHODAMINE 6G HYDROCHLORIDE], the FIC with Candida albicans [1] is listed as 0.0013.
Take `COc1cc(/C=C/C(O)=C/C(=O)/C=C/c2ccc(O)cc2)ccc1O` [DEMETHOXYCURCUMIN]: the IC50 in data set [2] was found to be 45 µM.
For the molecule `COc1cc(/C=C/C(=O)CC(=O)/C=C/c2ccc(O)c(OC)c2)ccc1O` [CURCUMIN], the half-maximal inhibitory concentration (IC50) came to 411 µM in the data set on Saccharomyces cerevisiae [3]; 422 µM with Saccharomyces cerevisiae [4]; 455 µM in the data set with Saccharomyces cerevisiae [6]; 40 µM in data set [2]; 498 µM in the data set with Saccharomyces cerevisiae [8]; 14.2 µM in data set [9]. In addition, the half-maximal inhibitory concentration (IC50) with Saccharomyces cerevisiae [10] turned out to be 493 µM. Besides, the outcome with Candida albicans [5] was inactive. Moreover, in data set [7], the inhibition entry is “Active”. Further, the inhibition entry in data set [11] is “inactive”.
For the molecule `O=C(/C=C/c1ccc(O)cc1)CC(=O)/C=C/c1ccc(O)cc1` [BISDEMETHOXYCURCUMIN], the 50% inhibitory concentration (IC50) in [2] worked out at 40 µM.
As for “Multidrug resistance protein CDR1 (Candida albicans) (from UniProt P43071)”, the Km in [12] was 5.87 µM.
Regarding `CC(=O)N1CCN(c2ccc(OCC3COC(Cn4ccnc4)(c4ccc(Cl)cc4Cl)O3)cc2)CC1` (configuration not stated) [KETOCONAZOLE], the FIC is 0.005 in the data set with Candida albicans [13] and 0.0054 with Candida albicans [14].
`CCC(C)n1ncn(-c2ccc(N3CCN(c4ccc(OCC5COC(Cn6cncn6)(c6ccc(Cl)cc6Cl)O5)cc4)CC3)cc2)c1=O` (configuration not stated) [ITRACONAZOLE]: the FIC with Candida albicans [15] stood at 0.005.

Source of the values: ChEMBL document CHEMBL1649543 (Antimicrob Agents Chemother, 2009).
